Consider 13 compounds from ChEMBL document CHEMBL1132122, “Synthesis and antimalarial activity of 11 dispiro-1,2,4,5-tetraoxane analogues of WR 148999. 7,8,15,16-Tetraoxadispiro[5.2.5.2]hexadecanes substituted at the 1 and 10 positions with unsaturated and polar functional groups” (J Med Chem, 1999).

pIC50: −log10 of the molar value.

As a reminder, the pIC50 is −log10 of the IC50, conventionally taken in molar units.

Assay [1] relates to Mus musculus. Nature of the assay: In vivo evaluation for antimalarial activity against Plasmodium berghei in terms of survival days when administered orally in mice (Mus musculus). Format: functional. Put shortly:
(§1)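 P. berghei ANKA infection in Moro SPF mice, groups of three. Treatment was one 100 mg/kg dose on day 1 post-infection, dissolved or suspended in 3% ethanol plus 7% Tween 80, given orally or subcutaneously. Read-out is mean survival time in days, compared with an untreated control group.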

The test system of assay [2] is Plasmodium falciparum. Nature of the assay: In vitro antimalarial activity against chloroquine-resistant Plasmodium falciparum K1. Format: functional, organism-based. Put shortly:
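Tritiated hypoxanthine uptake assay (modified Desjardins method) on P. falciparum asexual cultures, run on chloroquine-resistant K1 and drug-sensitive NF54 strains.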

Assay [3] has as its system Mus musculus. The assay can be described thus: In vivo evaluation for antimalarial activity against Plasmodium berghei in percentage when administered orally in mice (Mus musculus). Format: functional. Set-up: concentration or dose not given beside the values. In outline: (§2)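 Moro SPF mice infected with P. berghei ANKA, three per group. A single 100 mg/kg dose in 3% ethanol/7% Tween 80 (solution or suspension) was given on day 1 post-infection, po or sc. Activity is percent reduction of parasitemia on day 3 post-infection versus untreated controls.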

Assay [4] deals with Plasmodium falciparum. The assay can be described thus: In vitro antimalarial activity against drug-sensitive Plasmodium falciparum NF54.
Assay [5] has as its system Mus musculus. Nature of the assay: In vivo evaluation for antimalarial activity against Plasmodium berghei in percentage when administered subcutaneously in mice (Mus musculus). Format: functional. Set-up: concentration or dose not given beside the values. In outline: as §2
The test system of assay [6] is Mus musculus. The assay can be described thus: In vivo evaluation for antimalarial activity against Plasmodium berghei in terms of survival days when administered subcutaneously in mice (Mus musculus). Format: functional. Put shortly: as §1

Compound `C=CC[C@@H]1CCCCC12OOC1(CCCC[C@@H]1CC=C)OO2` (some centres not stated) displayed a Survival in the assay on Mus musculus [1] of 7 days. The pIC50 in the assay on Plasmodium falciparum [2] is 7.72; in the assay on Plasmodium falciparum [4] it was 7.64. Further, the Activity in the assay on Mus musculus [3] was 93%; in the assay on Mus musculus [5] it was 15%.
Regarding `O=C(O)C[C@H]1CCCCC12OOC1(CCCC[C@H]1CC(=O)O)OO2` (some centres not stated), the pIC50 with Plasmodium falciparum [2] and with Plasmodium falciparum [4] was less than 6.70 throughout.
For `C[C@@H]1CC[C@H]2[C@@H](C)C(=O)O[C@@H]3O[C@@]4(C)CC[C@@H]1[C@]32OO4` [ARTEMISININ], the figures for the Survival with Mus musculus [1] and with Mus musculus [6] were 7.3 days and 14 days, respectively. Further, the values for the Activity with Mus musculus [3] and with Mus musculus [5] were 98% and 100%, respectively. In the assay with Plasmodium falciparum [4], this compound had a pIC50 of 7.92.
Consider `c1ccc(C[C@H]2CCCCC23OOC2(CCCC[C@H]2Cc2ccccc2)OO3)cc1` (some centres not stated), for which the pIC50 with Plasmodium falciparum [2] and with Plasmodium falciparum [4] was less than 6.70 each time.
On to `OC[C@@H]1CCCCC12OOC1(CCCC[C@@H]1CO)OO2` (some centres not stated), for which the pIC50 in the assay on Plasmodium falciparum [2] and in the assay on Plasmodium falciparum [4] was less than 6.70 throughout.
Regarding `O=C(OC[C@H]1CCCCC12OOC1(CCCC[C@H]1COC(=O)c1ccccc1)OO2)c1ccccc1` (some centres not stated), the pIC50 in the assay on Plasmodium falciparum [2] and in the assay with Plasmodium falciparum [4] was less than 6.70 in each case.
Regarding `C[C@@H]1CCCCC12OOC1(CCCC[C@@H]1C)OO2` (some centres not stated) [WR-148999], the Survival in the assay on Mus musculus [1] turned out to be 7.7 days; in the assay with Mus musculus [6] it was 27.7 days. The pIC50 was 7.55 in the assay with Plasmodium falciparum [2] and 7.41 in the assay with Plasmodium falciparum [4]. Besides, the Activity in the assay with Mus musculus [3] was determined as 99.7%; in the assay on Mus musculus [5], 100%.
Consider `O=C(O)CC[C@H]1CCCCC12OOC1(CCCC[C@H]1CCC(=O)O)OO2` (some centres not stated), for which the negative-log IC50 (pIC50) with Plasmodium falciparum [2] and in the assay with Plasmodium falciparum [4] was less than 6.70 each time.
Regarding `c1ccc(COC[C@H]2CCCCC23OOC2(CCCC[C@H]2COCc2ccccc2)OO3)cc1` (some centres not stated), the values for the pIC50 in the assay with Plasmodium falciparum [2] and in the assay on Plasmodium falciparum [4] were 7.74 and 7.59, respectively. The Activity with Mus musculus [3] and in the assay with Mus musculus [5] was 0% in each case.
With `CCOC(=O)CC[C@H]1CCCCC12OOC1(CCCC[C@H]1CCC(=O)OCC)OO2` (some centres not stated), the pIC50 with Plasmodium falciparum [2] was 7.85; with Plasmodium falciparum [4], 7.80. In addition, the Activity in the assay with Mus musculus [3] and with Mus musculus [5] was 0% in each case.
Take `COC[C@H]1CCCCC12OOC1(CCCC[C@H]1COC)OO2` (some centres not stated): the pIC50 in the assay on Plasmodium falciparum [2] was 7.82; in the assay with Plasmodium falciparum [4], 7.80. Besides, in the assay on Mus musculus [6], the Survival is 24.7 days. For the same compound, the Activity is 18% in the assay on Mus musculus [3] and 100% in the assay on Mus musculus [5].
As for `CCOC(=O)C[C@H]1CCCCC12OOC1(CCCC[C@H]1CC(=O)OCC)OO2` (some centres not stated), the pIC50 is 8.21 with Plasmodium falciparum [2] and 8.19 in the assay on Plasmodium falciparum [4]. Moreover, the Activity with Mus musculus [3] and in the assay on Mus musculus [5] was 0% in each case.
As to `C#CC[C@@H]1CCCCC12OOC1(CCCC[C@@H]1CC#C)OO2` (some centres not stated), the pIC50 in the assay with Plasmodium falciparum [2] and with Plasmodium falciparum [4] was 7.89 each time. Besides, the Activity in the assay on Mus musculus [3] is reported as 0%; in the assay with Mus musculus [5] it was 9%.
